Measured values from ChEMBL document CHEMBL4020816.

Legend:
[1] = target: T1, Cannabinoid receptor 1 (Homo sapiens, UniProt P21554); assay: Displacement of [3H]CP55940 from recombinant human CB1 receptor expressed in beta-galactosidase expressing CHOK1 cell membranes assessed as kinetic rate index by measuring ratio of radioligand binding at 30 mins to 240 mins by scintillation spectrometry
[2] = target: T1, Cannabinoid receptor 1; assay: Displacement of [3H]CP55940 from recombinant human CB1 receptor expressed in beta-galactosidase expressing CHOK1 cell membranes after 60 mins by scintillation spectrometry
[3] = target: T1, Cannabinoid receptor 1; assay: Antagonist activity at recombinant human CB1 receptor expressed in HEK293 cell membranes assessed as inhibition of CP55940-induced [35S]GTPgammaS binding preincubated for 1 hr followed by CP55940 addition and subsequent incubation with [35S]GTPgammaS measured after 30 mins by scintillation spectrometry; type: functional
Outline: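 Antagonism was measured by [35S]GTPγS binding at 30 °C on membranes of HEK-293 cells stably expressing recombinant human CB1.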

T1 sequence (P21554 whole entry): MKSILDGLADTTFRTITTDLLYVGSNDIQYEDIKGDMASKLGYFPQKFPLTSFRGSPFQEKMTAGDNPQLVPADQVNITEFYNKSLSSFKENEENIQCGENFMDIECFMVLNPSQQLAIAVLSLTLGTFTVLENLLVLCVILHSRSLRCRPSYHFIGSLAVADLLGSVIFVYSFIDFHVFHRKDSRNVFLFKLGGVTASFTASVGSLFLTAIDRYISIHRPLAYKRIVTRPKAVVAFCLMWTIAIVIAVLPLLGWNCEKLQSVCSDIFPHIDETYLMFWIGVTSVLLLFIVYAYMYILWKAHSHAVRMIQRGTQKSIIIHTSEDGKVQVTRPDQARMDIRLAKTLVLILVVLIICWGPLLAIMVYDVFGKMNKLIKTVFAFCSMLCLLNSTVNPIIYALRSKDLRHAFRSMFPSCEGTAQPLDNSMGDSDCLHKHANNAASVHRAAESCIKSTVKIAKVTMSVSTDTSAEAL

Row | SMILES | Ratio [1] | Ki ([2]; read-out: Ki) | Ki ([2]; read-out: pKi (converted)) | IC50 ([3]; read-out: IC50) | IC50 ([3]; read-out: pIC50 (converted))
1 | Cc1c(C(=O)Nc2ccc(OC(F)(F)F)cc2)nc(-c2ccc(Cl)cc2Cl)n1-c1ccc(OS(=O)(=O)CCC(F)(F)F)cc1 | 1.29 | 0.22 nM | 0.501 nM | 0.66 nM | 
2 | Cc1c(C(=O)NN2CCCCC2)nc(-c2ccc(Cl)cc2Cl)n1-c1ccc(OCCC(F)(F)F)cc1 | 0.9 | 1.26 nM |  | 5.6 nM | 
3 | Cc1ccc(NC(=O)c2nc(-c3ccc(Cl)cc3Cl)n(-c3ccc(OS(=O)(=O)CCC(F)(F)F)cc3)c2C)nc1 | 0.92 | 0.14 nM |  | 1.7 nM | 
4 | Cc1c(C(=O)Nc2ccc(C(F)(F)F)nc2)nc(-c2ccc(Cl)cc2Cl)n1-c1ccc(OS(=O)(=O)CCC(F)(F)F)cc1 | 1.12 | 0.31 nM |  | 2.2 nM | 
5 | CCCS(=O)(=O)Oc1ccc(-n2c(-c3ccc(Cl)cc3Cl)nc(C(=O)NN3CCCCC3)c2C)cc1 | 0.59 | 0.28 nM |  | 1.8 nM | 
6 | Cc1c(C(=O)NN2CCCCC2)nc(-c2ccc(Cl)cc2Cl)n1-c1ccc(OCCCC(F)(F)F)cc1 | 0.8 | 0.32 nM |  | 1.2 nM | 
7 | Cc1c(C(=O)Nc2ccc(F)nc2)nc(-c2ccc(Cl)cc2Cl)n1-c1ccc(OS(=O)(=O)CCC(F)(F)F)cc1 | 0.7 | 0.13 nM |  |  | 1.26 nM
8 | Cc1c(C(=O)NN2CCCCC2)nc(-c2ccc(Cl)cc2Cl)n1-c1ccc(OS(=O)(=O)CCCF)cc1 | 0.88 | 0.32 nM |  | 3.1 nM | 
9 | Cc1c(C(=O)Nc2ccc(C(F)(F)F)cn2)nc(-c2ccc(Cl)cc2Cl)n1-c1ccc(OS(=O)(=O)CCC(F)(F)F)cc1 | 1.39 | 0.19 nM |  | 0.61 nM | 
10 | Cc1c(C(=O)N[C@H]2CCCC[C@H]2N)nc(-c2ccc(Cl)cc2Cl)n1-c1ccc(OS(=O)(=O)CCC(F)(F)F)cc1 (racemic) | 0.79 | 0.52 nM |  | 7.1 nM | 
11 | Cc1c(C(=O)NN2CCCCC2)nc(-c2ccc(Cl)cc2Cl)n1-c1ccc(OS(=O)(=O)CCC(C)(C)C)cc1 | 0.73 | 0.6 nM |  | 2.4 nM | 
12 | Cc1c(C(=O)N[C@@H]2CCCC[C@@H]2N(C)C)nc(-c2ccc(Cl)cc2Cl)n1-c1ccc(OS(=O)(=O)CCC(F)(F)F)cc1 (racemic) | 0.74 |  |  |  | 
13 | Cc1c(C(=O)N[C@@H]2CCCC[C@@H]2O)nc(-c2ccc(Cl)cc2Cl)n1-c1ccc(OS(=O)(=O)CCC(F)(F)F)cc1 | 1.06 | 0.027 nM | 0.01 nM | 1.8 nM | 
14 | Cc1c(C(=O)NN2CCCC(O)C2)nc(-c2ccc(Cl)cc2Cl)n1-c1ccc(OS(=O)(=O)CCC(F)(F)F)cc1 (racemic) | 0.71 | 0.27 nM |  | 2.7 nM | 
15 | Cc1c(C(=O)NN2CCCCC2)nc(-c2ccc(Cl)cc2Cl)n1-c1ccc(OS(=O)(=O)CCC(F)(F)F)cc1 | 1.02 | 0.11 nM |  | 1.1 nM | 
16 | Cc1c(C(=O)NN2CCCCC2)nc(-c2ccc(Cl)cc2Cl)n1-c1ccc(OCCCF)cc1 | 1.09 | 0.34 nM | 0.1 nM | 6 nM | 
17 | CCCCS(=O)(=O)Oc1ccc(-n2c(-c3ccc(Cl)cc3Cl)nc(C(=O)NN3CCCCC3)c2C)cc1 | 0.77 | 0.18 nM |  | 1.3 nM | 
18 | Cc1c(C(=O)NN2CCCCC2)nc(-c2ccc(Cl)cc2Cl)n1-c1ccc(OS(=O)(=O)CCC(C)C)cc1 | 1.02 | 0.2 nM |  | 1.3 nM | 
19 | Cc1c(C(=O)NN2CCCCC2)nc(-c2ccc(Cl)cc2Cl)n1-c1ccc(OS(=O)(=O)CCCC(F)(F)F)cc1 | 0.93 | 0.062 nM |  | 1.2 nM | 
20 | Cc1c(C(=O)N[C@H]2CCC[C@H](O)C2)nc(-c2ccc(Cl)cc2Cl)n1-c1ccc(OS(=O)(=O)CCC(F)(F)F)cc1 (racemic) | 0.89 | 0.1 nM |  | 1.1 nM | 
21 | Cc1c(C(=O)N[C@@H]2CCCC[C@H]2O)nc(-c2ccc(Cl)cc2Cl)n1-c1ccc(OS(=O)(=O)CCC(F)(F)F)cc1 | 0.74 | 0.3 nM |  | 1.7 nM | 
22 | Cc1c(C(=O)NC2CCC(O)CC2)nc(-c2ccc(Cl)cc2Cl)n1-c1ccc(OS(=O)(=O)CCC(F)(F)F)cc1 (mixture of isomers) | 0.88 | 0.37 nM |  | 3.8 nM | 
